Source: PubChem
MC4R antagonist: human MC4R antagonism in cAMP assay | P32245 | MC4R-expressing cells, MTII-stimulated cAMP, LANCE TR-FRET | inhibition, % at 6.5 µM | 360,000 tested, 0.48% active | AID 540295;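 active = inhibition above its plate's cutoff, the mean of tested wells on that plate plus 3 SD, cut at about 29% in these data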;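 also: 0% = Melanotan II alone and 100% = Melanotan II plus saturating MCL0020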
Target sequence (P32245 whole entry, looked up): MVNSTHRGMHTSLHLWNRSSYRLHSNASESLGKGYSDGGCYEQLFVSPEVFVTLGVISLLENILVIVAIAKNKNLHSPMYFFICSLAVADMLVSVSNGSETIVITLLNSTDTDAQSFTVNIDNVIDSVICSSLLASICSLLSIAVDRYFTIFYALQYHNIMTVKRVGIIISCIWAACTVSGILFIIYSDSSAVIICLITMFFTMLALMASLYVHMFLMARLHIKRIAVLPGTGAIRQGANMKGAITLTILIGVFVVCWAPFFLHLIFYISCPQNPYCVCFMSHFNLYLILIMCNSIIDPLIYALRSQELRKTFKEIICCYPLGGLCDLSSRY
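Assay system: U2OS-MC4R stable cell line; Also added: Melanotan II; Technique: Eu-cAMP/anti-cAMP TR-FRET, emission 671 nm; Times: 30-min compound, 1-h challenge, 1-h detection, room temperature.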
PfGluPho inh: PfG6PD (Plasmodium falciparum) enzyme inhibition | AID 504690 | inhibition, % at 20 µM | PfGluPho enzyme, NADPH resazurin-diaphorase fluorescence | 350,000 tested, 0.78% active;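 active = inhibition reaching at least a set limit at 20 µM in the primary screen, cut at about 59% in these data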;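 also: 0% = DMSO wells with substrate and 100% = DMSO wells lacking glucose-6-phosphate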
ABHD5 PLIN5 PPI: blocks binding of human ABHD5 to perilipin-5; Split G. princeps luciferase complementation, luminescence, 4 h; AID 602281; 360,000 tested, 0.78% active; inhibition, % at 4 µM; Q00G26+Q8WTS1;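 active = inhibition above the mean inhibition across every tested compound plus 3 SD, cut at about 22% in these data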;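 also: 0% = DMSO only wells and the 100% control is not disclosed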
Beta2AR agonist: activates human beta-2 adrenergic receptor causing internalization; P07550; Am2.2-beta2AR cells, FAP receptor internalization, flow cytometry; response, % (test concentration not listed); 340,000 tested, 0.43% active;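 active = response above a set limit, near 3 SD of response in nonfluorescent compounds, cut at about 42% in these data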
MC4R ag barr: human MC4R agonism via beta-arrestin; activation, % at 8.9 µM; P32245; 360,000 tested, 0.98% active; U2OS MC4R beta-arrestin complementation, luminescence; percent of melanotan II response, DMSO zero;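 active = activation above a per-plate cutoff, the mean activation of sample wells on that plate plus 3 SD, cut at about 8% in these data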
Beta2AR ag CP1: human beta-2 adrenergic receptor agonism, cherry pick | percent response (surface receptor), % at 10 µM | shares compounds with Beta2AR agonist | Am2.2-beta2AR cells, FAP surface receptor, flow cytometry; stronger effect = lower value | 1,100 tested, 25% active;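 active = surface receptor percent response at or below 58%, roughly 3 SD from nonfluorescent compounds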
B2AR FAP counter: counter-screen for beta-2AR agonists: fluorescence in Am2.2 cells; shares compounds with Beta2AR agonist; FAP fluorogen flow cytometry, fluorescence counterscreen; stronger effect = lower value; calls only at 10 µM; 1,100 tested, under 10 active;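 active = percent response below a set limit in fluorescence channel 1 and below 50% in channel 8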
* = called active by the depositor; i = inactive; · = no result shown. Sampled rows, rich in hits. Any-hit rate of the full collection: about 3%.

SMILES	MC4R antagonist	PfGluPho inh	ABHD5 PLIN5 PPI	Beta2AR agonist	MC4R ag barr	Beta2AR ag CP1	B2AR FAP counter
CC(=O)Nc1ccc(S(=O)(=O)N(Cc2ccco2)Cc2cc3ccccc3[nH]c2=O)cc1	16	-4	11	106*	-2	23*	i
Cc1nc(SCc2nc3c([N+](=O)[O-])cccc3[nH]2)c2oc3ccccc3c2n1	1	-2	1	52*	3	124	i
Cc1oc(CC(C)C)cc1C(=O)Nc1cccc2ccccc12	3	-9	-12	43*	0	99	i
Cc1ccc(-n2c(SCC(=O)N3CCOCC3)nnc2-c2ccncc2)cc1C	3	-9	4	-14	3	·	·
Cc1ccc(OCc2cc(C(=O)N(C)Cc3cnn(-c4ccccc4C)c3)no2)cn1	-2	-1	9	100*	-3	19*	i
O=C(CCn1c(=O)[nH]c2ccsc2c1=O)N1CCc2ccccc2C1	5	3	3	-28	-1	150	i
COc1ccccc1C(=O)NC(=O)COC(=O)c1ccc(Cl)nc1	-3	-11	8	-8	-3	·	·
CCN(CC)C(=N)N1c2ccccc2CCC1C (centres undefined)	4	8	-2	7	-2	·	·
COc1cccc(CNC(=O)C(C)n2ccc3cc(S(=O)(=O)N4CCCCCC4)ccc32)c1 (centres undefined)	9	11	6	47*	-1	112	i
O=C(Nc1ccc(Br)cc1F)c1nc[nH]c1C(=O)N1CCc2ccccc2C1	-8	14	-1	·	1	·	·
COc1cccc2c1nc(C)c1cc(C)oc12	-13	-17	-2	-6	0	·	·
COc1cc(C(=O)OCC#N)ccc1OCc1c(C)noc1C	2	-4	4	-11	0	·	·
O=C(Nc1cccc(-c2nc3ncccc3o2)c1)c1sc2cc(Cl)ccc2c1Cl	1	8	-4	42*	-1	12*	i
COc1ccccc1C(CNc1nc(C(F)(F)F)nc2ccccc12)N(C)C (centres undefined)	-2	2	8	3	0	·	·
CCC(=O)N1COC[C@@H]1Cc1ccccc1	1	-18	-8	-1	-3	107	i
COc1ccc([N+](=O)[O-])c(OC)c1C(=O)NC(=O)Nc1nc(C)cc(C)n1	4	30	-4	-2	0	·	·
COc1ccc(-c2cc3ccccc3oc2=O)cc1NC(=O)c1ccc([N+](=O)[O-])o1	5	0	2	5	-1	·	·
CCC(=O)N1CCc2cc(Br)cc(S(=O)(=O)N(C)c3ccc(OC)cc3)c21	-6	5	5	101*	1	19*	i
CN(C(=O)c1ccc(NC(=O)Cc2cccc(NC(=O)C3CCN(C(=O)C4CCCCC4)CC3)c2)cc1)C1CC1	-5	-16	3	-4	0	115	i
Nc1cccc2cc(S(=O)(=O)O)ccc12	5	33	-11	2	-1	·	·
O=C(Nc1ccc(S(=O)(=O)N2CCCCC2c2cccnc2)cc1)c1c(F)cccc1F (centres undefined)	26	0	-2	87*	2	49*	i
COCCc1ncc(CN2CCC(C(=O)Nc3ccc(-n4cccn4)cc3)CC2)cn1	2	7	-2	50*	-3	30*	i
O=C(NCc1ccccc1)C(c1ccc(-c2ccccc2)cc1)N1CCN(c2ccccc2F)CC1 (centres undefined)	·	·	-6	·	·	·	·
Cc1ccc(Nc2c(-c3ccccn3)nc3cc(C)ccn23)cc1	2	4	6	76*	3	128	i
Cc1ccccc1Cn1c(=N)n(CC(=O)c2ccc([N+](=O)[O-])cc2)c2ccccc21	8	24	-4	55*	0	22*	i
SMILES	MC4R antagonist	PfGluPho inh	ABHD5 PLIN5 PPI	Beta2AR agonist	MC4R ag barr	Beta2AR ag CP1	B2AR FAP counter
CCCc1ccc(OCc2nc(-c3ccc(NC(=O)c4cccs4)cc3)no2)cc1	1	10	0	-5	1	75	i
Cc1ccc(-n2nc(-c3ccco3)cc2C(=O)O)cc1	6	6	16	0	1	·	·
CC(=O)Oc1ccc(C(=O)Nc2cccc(C(=O)c3cccc(NC(=O)c4ccc(OC(C)=O)cc4)c3)c2)cc1	-1	-18	6	57*	0	100	i
Cc1ncc([N+](=O)[O-])n1CC(=O)NC1CCCCCC1	0	-8	5	2	-2	·	·
Cn1ccc(/C=N/N=C2/NC(=O)CS2)n1	5	13	5	-7	2	·	·
O=C(COC(=O)c1cc(S(=O)(=O)N2CCOCC2)ccc1F)c1ccccc1	-35	5	0	8	-1	·	·
CCOc1cc(-c2c(C)c(CC)nc(N)c2C#N)ccc1O	-1	-18	-4	69*	1	103	i
COC(=O)C1=C(C)N(Cc2ccccc2)C(=NCCc2cccnc2)N[C@H]1c1ccc(Br)cc1	1	-7	15	47*	4	85	i
CC(=O)c1cccc(N=c2scc(-c3ccc(S(=O)(=O)N4CCOCC4)cc3)n2CCO)c1	2	47	-4	104*	-1	117	i
Cc1ccc(NC(C(=O)c2ccccc2)c2ccccc2)cc1 (centres undefined)	5	8	0	6	0	·	·
O=C(NCc1cccc(C(F)(F)F)c1)C1CCCN(c2cnccn2)C1 (centres undefined)	6	5	-3	1	-1	·	·
O=C(OCc1nnc(-c2ccccc2)o1)c1ccc(CO)cc1	1	-17	0	-12	-1	98	i
CCOc1ccc(-c2nnn(CC(=O)Nc3cc(OC)ccc3OC)n2)cc1OCC	2	8	-1	12	0	·	·
CCOc1ccc(-n2nc3ccc(NC(=O)c4ccc5c(c4)OCCO5)cc3n2)cc1	0	-2	3	69*	1	98	i
CC1(C)CC(Cc2cccc(C(F)(F)F)c2)N(C(=O)OC(C)(C)C)C1 (centres undefined)	4	-12	0	·	-2	111	i
CCN1C(=O)C2(C(C(=O)c3ccc(C)o3)=C(O)C(=O)N2CCCN2CCOCC2)c2ccccc21 (centres undefined)	4	12	1	-3	0	·	·
COc1cc(SC#N)ccc1N=Cc1c(C)[nH]n(-c2ccc(Cl)cc2)c1=O	5	14	-24	10	0	·	·
O=C(c1cccc2nc3ccccc3nc12)N1CCOCC1	-18	0	-2	1	-1	·	·
O=C(CC1S/C(=N/N=C/c2c[nH]c3ccc(OCc4ccccc4)cc23)NC1=O)Nc1ccccc1 (centres undefined)	-3	-15	10	14	8	·	·
